Screening results deposited in PubChem by several laboratories.
PKD1 kinase inh: inhibitors of human PKD1 kinase, biochemical, fluorescence polarization. Serine/threonine-protein kinase D1 (Homo sapiens), Q15139. PKD1 kinase fluorescence polarization assay. inhibition, % (concentration not given with the values). 200,000 compounds, 0.056% hits. AID 797, 2007; in the data active = inhibition above about 50%
DTT redox prof: compounds producing H2O2 with reducing agent – biochemical, NIH compound library profiling, artefact control for MLSCN library redox annotation, primary screen | DTT-dependent redox cycling H2O2, phenol red/HRP absorbance; 100% = 100 µM peroxide control, 0% = buffer | activation, % at 10 µM | 200,000 compounds, 0.03% hits;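 active = activation of at least 50% relative to the plate's high and low controls in the primary single-dose screen; inactive = activation below 50%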;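 also: compound incubated with DTT at 0.8 mM final as the reducing agent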
Arbovirus inh: antivirals against arbovirus infection, primary screen, cell-based, full library, 10K replicate subset; arbovirus infection cell-based antiviral screen; inhibition, % at 10 µM; 200,000 compounds, 0.37% hits; in the data active = inhibition above about 30%
Wee1 degr inh: Wee1 degradation inhibitors, primary screen, cell-based, HeLa, Wee1K328M-luciferase, luminescence. Wee1-like protein kinase (Homo sapiens), P30291. HeLa Luc-Wee1K328M stability; 100% = proteasome inhibitor MG132 effect. reporter increase, % at 5 µM. 220,000 compounds, 1.2% hits. AID 1321, 2008;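 active = activation above the mean of all tested compounds plus 3 SD, set per screening run, cut at about 8.8% in these data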;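 also: cells exposed to compound for 20 h before luminescence read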
RBBP9 inhibitor: human RBBP9 inhibitors, primary screen, biochemical, fluorescence polarization, FP-Rh probe, HTS; Serine hydrolase RBBP9 (Homo sapiens), O75884; recombinant RBBP9; inhibition, % at 7.94 µM; 220,000 compounds, 0.2% hits; AID 1515, 2009;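 active = inhibition above the campaign mean of all tested compounds plus 3 SD, cut at about 14% in these data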
Target sequence (O75884 whole entry, looked up): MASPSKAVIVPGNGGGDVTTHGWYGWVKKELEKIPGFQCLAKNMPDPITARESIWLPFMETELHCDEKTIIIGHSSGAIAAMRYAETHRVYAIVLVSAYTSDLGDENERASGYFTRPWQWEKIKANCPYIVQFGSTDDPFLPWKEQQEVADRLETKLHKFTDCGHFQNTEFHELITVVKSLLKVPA
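system = RBBP9 protein | input = RBBP9 at 2.5 µM in dispensed solution, before mixing | measured by = fluorescence polarization (mP), excitation 525 nm, emission 598 nm | incubation = enzyme-compound preincubation 30 min, then probe labeling 45 min, 25 °C | buffer or medium = Tris-NaCl-Pluronic buffer, pH 8.0 | compound = single dose 7.94 µM | also added = FP-Rh probe, 375 nM dispensing solution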
p97 ATPase inh: inhibitors of human p97 ATPase, primary screen, biochemical | Transitional endoplasmic reticulum ATPase (Homo sapiens), P55072 | recombinant p97 ATPase, Kinase-Glo ATP luminescence, 3 h | inhibition, % at 8 µM | 220,000 compounds, 0.42% hits | AID 1481, 2009; in the data active = inhibition above about 15%
Wee1 stab conf: Wee1 degradation inhibitors, confirmation, cell-based, HeLa, Wee1K328M-luciferase, luminescence, triplicate; shares compounds with Wee1 degr inh; HeLa Luc-Wee1K328M degradation; vehicle 0%, proteasome-blocked wells 100%; activation, % at 5 µM; 1,100 compounds, 4% hits; AID 1410, 2008; in the data active = activation above about 8.9%
Hits are given with their value; – = inactive; · = no result given. Shown are actives, neighbours in structure and some others; about 2.2% of the full set was active somewhere.

SMILES	PKD1 kinase inh	DTT redox prof	Arbovirus inh	Wee1 degr inh	RBBP9 inhibitor	p97 ATPase inh	Wee1 stab conf
Cc1cccc(C)c1-n1c(SCC(=O)Nc2ccc(C(=O)O)cc2)nnc1-c1cccc(S(=O)(=O)N(C)C)c1	–	–	–	12	–	–	–
O=C(COC(=O)CCN1C(=O)c2cccc([N+](=O)[O-])c2C1=O)NC1CCS(=O)(=O)C1 (stereo unspecified)	–	–	–	–	–	–	·
Cc1cc(-c2cccs2)c(C#N)c(=S)[nH]1	·	·	·	–	–	–	·
COc1ccc(-c2csc(Nc3ncccc3C)n2)cc1	–	–	–	–	–	–	·
Cc1ccsc1/C=C(\C#N)C(=O)NC1CCS(=O)(=O)C1 (stereo unspecified)	–	–	–	12	–	–	–
O=C(c1cc(=O)[nH]c2ccccc12)N1CCc2ccccc2C1	–	–	–	–	–	–	·
O=C(/C=C/c1ccc(Cl)cc1)Nc1nccs1	–	–	–	13.0	–	–	–
O=C(/C=C/c1ccc(Br)cc1)c1ccc(NC2=NCCCS2)cc1	–	–	–	12	–	–	–
CC1CC(C)CN(CCOc2ccc(Br)cc2)C1 (stereo unspecified)	–	–	–	–	–	–	·
O=C(O)c1ccc(NC2CC(=O)N(Cc3ccccc3)C2=O)cc1 (stereo unspecified)	–	–	–	–	–	–	·
O=C(CCC1CCCC1)N1CCC(N2CCCCCC2)CC1	–	–	–	12	–	–	–
O=C(CNC(=O)c1cccc(F)c1)OCC(=O)N1CCCCC1	–	–	–	14.8	–	–	–
CCOC(=O)N1CCN(CC(=O)Nc2ccc(OC)cc2)CC1	–	–	–	–	–	–	·
N/C(CC(=O)NC1CCCCC1)=N\OCC(=O)Nc1ccc(Cl)c(Cl)c1	·	·	·	–	–	–	·
Cc1cc(C)n(-c2cccc(Cl)c2C#N)n1	·	·	·	13	–	–	–
Cc1ccc(S(=O)(=O)N2CCc3ccccc3C2CC(=O)O)cc1 (stereo unspecified)	·	·	·	–	–	–	·
COC(=O)CC/C(O)=C1\C(=O)CC(C)(C)CC1=NCc1nc2ccccc2[nH]1	–	–	–	–	–	–	·
COc1ccc(/C=C/C(=O)NC(=S)NNC(=O)c2cccnc2)cc1	–	–	–	17	–	–	–
C=CCn1c(SCc2cc(=O)n3cc(C)ccc3n2)nnc1-c1ccc(F)cc1	–	–	–	15	–	–	–
Cc1cc(OCc2nnc(SC(C)C(=O)O)n2Cc2ccccc2)ccc1Cl (stereo unspecified)	–	–	–	18.5	–	–	–
Cc1ccc(C(C)C)c(OCc2nn(CC(=O)c3ccc(OC(F)F)cc3)c3[n+]2CCCCC3)c1	–	–	–	18.0	–	–	–
CCCCOc1ccc(C(O)C(CN2CCOCC2)c2ccccc2)cc1 (stereo unspecified)	·	·	·	–	–	–	·
Cc1ccc(-n2sc3ccccc3c2=O)cc1S(=O)(=O)N1CCCCC1	–	–	–	–	–	–	·
COC(=O)c1cc(-c2ccc3c(c2)OCO3)nc2ccccc12	–	–	–	–	–	–	·
CCC1CCCCN1C(=S)NC1CCCCC1 (stereo unspecified)	–	–	–	14	–	–	–
SMILES	PKD1 kinase inh	DTT redox prof	Arbovirus inh	Wee1 degr inh	RBBP9 inhibitor	p97 ATPase inh	Wee1 stab conf
Cc1c(N=C2C=CC(=O)c3ccccc32)c(=O)n(-c2ccccc2)n1C	–	–	–	–	–	–	·
C=CCn1c(SCC(=O)Nc2cc(C)c(Cl)cc2OC)nnc1-c1ccco1	–	–	–	–	–	–	·
CS(=O)(=O)Nc1ccc(C(=O)Nc2ccc(S(=O)(=O)N3CCCC3)cc2)cc1	–	–	–	12.8	–	–	–
CCN(CC)CCCOC(=O)C1(c2ccccc2)CCCC1	–	–	–	–	–	–	·
CN(C)c1cccc(C(=O)Nc2cccc(F)c2)c1	–	–	–	–	–	–	·
Cc1ccc(-n2c(=O)c3c4c(sc3n3c(=S)[nH]nc23)CCC4)cc1	·	·	·	–	–	–	·
Cc1ccc(OCC(=O)NCCc2c[nH]c3ccccc23)cc1	–	–	–	–	–	–	·
COc1ccc(OC)c(NC(=O)C(=O)N/N=C/c2ccccc2[N+](=O)[O-])c1	–	–	–	–	–	–	·
O=c1c2c(ncn2C2CCCC2)n(Cc2ccccc2)c(=O)n1CCOc1ccccc1	–	–	–	14	–	–	–
O=C1NC(c2ccc3c(c2)OCO3)Oc2ccccc21 (stereo unspecified)	–	–	–	–	–	–	·
CCc1ccc(NC(=O)c2ccc3nc(N)sc3c2)cc1	–	–	–	–	–	–	·
CSc1nn2c(C(F)(F)F)cc(C(F)(F)F)nc2c1C(=O)O	·	·	·	–	–	–	·
Cc1ccc(Oc2ccc(OCC(=O)NC(CC(C)C)C(=O)O)cc2)cc1 (stereo unspecified)	–	–	–	13.6	–	–	–
CC(C)c1nnc(NC(=O)COc2ccccc2[N+](=O)[O-])s1	·	·	·	22.5	–	–	–
Cc1cc(N/N=C/c2ccc(F)cc2)nc(NCc2ccccc2)n1	·	·	·	12	–	–	–
CC(C)Cn1c(-c2ccc(C#N)cc2)nc2c1c(=O)[nH]c(=O)n2CC(C)C	–	–	–	36.1	–	–	–
O=C(N/N=C/C=C/c1ccccc1)c1ccc(Br)cc1	–	–	–	–	–	–	·
Cc1cccc(NC(=O)c2cnc3sccn3c2=O)c1	–	–	–	24	–	–	–
Cc1c(C(=O)Nc2ccc3c(c2)OCO3)sc2ncn(CC(=O)N3CC(C)CC(C)C3)c(=O)c12 (stereo unspecified)	–	–	–	–	–	–	·
COc1ccc(-c2noc(-c3ccc4c(c3)OCO4)n2)cc1	–	–	–	–	–	–	·
CCN(CC)CCNC(=O)COc1ccc(Cl)cc1Cl	–	–	–	11	–	–	–
CC(=O)Nc1ccc(CN2CCCC(C(=O)c3cccc(C(F)(F)F)c3)C2)cc1 (stereo unspecified)	–	–	–	–	–	–	·
CCOC(=O)c1[nH]c(C)c(CN(C(C)=O)c2ccc(OCC)cc2)c1C	–	–	–	13	–	–	–
Cc1ccc(S(=O)OCC(=O)Nc2cc(Cl)ccc2N2CCOCC2)cc1 (stereo unspecified)	–	–	–	16	–	–	–
O=C(CCc1nc2ccccc2c(=O)[nH]1)Nc1ccc(N2CCCCC2)cc1	–	–	–	11.2	–	–	–
COc1ccc(C(C)=O)cc1CSCCC#N	–	–	–	14	–	–	–
O=C(COC(=O)/C=C/c1ccc([N+](=O)[O-])cc1)NC(c1ccccc1)c1ccccc1	–	–	–	–	–	–	·
CCN(CC)CCOC(=O)C1(c2ccccc2)CCOCC1	–	–	–	14	–	–	–
